What is called ED50 is the dose at which the effect has come halfway, by size or by number of responders. Read a low ED50 as an effect at a small dose. Broadly, the IC50 is the point on the concentration scale where inhibition reaches its midpoint. The low end stands for inhibition by little substance, the high end for a need for much substance.

SMILES strings stand for the structures. Bounds are passed on as bounds.

The results in this text go back to ChEMBL document CHEMBL1143339, “Design and synthesis of amidoxime derivatives for orally potent C-alkylamidine-based antimalarial agents” (Bioorg Med Chem Lett, 2009).

The test system of experiment [1] is Plasmodium vinckei petteri. Briefly: Antimalarial activity against Plasmodium vinckei petteri 279BY infected Swiss mice (Mus musculus) at daily peroral dose for 4 days. The format is functional. As to conditions: po, 96 h. The essentials:
(§1)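 Female Swiss mice infected iv with 10⁷ P. vinckei petteri 279BY parasites (about 0.5% parasitemia on day 1). Dosed ip or orally once daily on days 1–4 post-infection. Parasitemia read on day 5 and expressed as % of untreated control. Three mice per dose; mean ± SEM.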

Experiment [2] relates to Plasmodium vinckei petteri. The experiment can be described thus: Antimalarial activity against Plasmodium vinckei petteri 279BY infected Swiss mice (Mus musculus) at daily intraperitoneal dose for 4 days. The format is functional. As to conditions: ip, 96 h. The essentials:
as §1

Experiment [3] concerns Plasmodium falciparum. Briefly: Antimalarial activity after 48 hrs against chloroquine-sensitive Plasmodium falciparum Nigerian by [3H]hypoxanthine uptake. The format is functional, organism-based. In short, it runs like this:
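IC50 against P. falciparum given as the mean of at least two independent experiments, each run in duplicate.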

Experiment [4] concerns Plasmodium vinckei petteri. The experiment can be described thus: Antimalarial activity against Plasmodium vinckei petteri 279BY infected Swiss mice (Mus musculus) at 180 mg/kg/day peroral dose over 4 days. As to conditions: route oral. The format is functional. The essentials: as §1
Experiment [5] has as its system Plasmodium vinckei petteri. The experiment can be described thus: Antimalarial activity against Plasmodium vinckei petteri 279BY infected Swiss mice (Mus musculus) at 20 mg/kg/day intraperitoneal dose over 4 days. The format is functional. In short, it runs like this:
as §1

Experiment [6] relates to Plasmodium vinckei petteri. Briefly: Antimalarial activity against Plasmodium vinckei petteri 279BY infected Swiss mice (Mus musculus) at 120 mg/kg/day peroral dose over 4 days. As to conditions: route oral. The format is functional. The essentials:
as §1

Take `CC(=O)O/N=C(/N)CCCCCCCCCCCCC(=N)NOC(C)=O`: the ED50 in experiment [1] is more than 90 mg/kg; in experiment [2] it was more than 10 mg/kg. Further, the half-maximal inhibitory concentration (IC50) in experiment [3] stood at 1.4 µM.

For `CS(=O)(=O)O/N=C(/N)CCCCCCCCCCCCC(=N)NOS(C)(=O)=O`, the median effective dose (ED50) in experiment [1] was found to be 40 mg/kg; in experiment [2] it was 7 mg/kg. In experiment [3], this compound yielded an IC50 of 0.0025 µM.

Take `NC(=O)c1nc(CCCCCCCCCCCCc2noc(C(N)=O)n2)no1`: in experiment [2], the ED50 is more than 20 mg/kg. For the same compound, the IC50 in experiment [3] is 7 µM.

`N/C(CCCCCCCCCCCC/C(N)=N/O)=N\O` yielded an ED50 in experiment [1] of 120 mg/kg. In addition, the half-inhibitory concentration (IC50) in experiment [3] was determined as 3.5 µM.

As to `N=C(CCCCCCCCCCCC/C(N)=N\OC(=O)Nc1ccccc1)NOC(=O)Nc1ccccc1`, the results for the ED50 in experiment [1] and in experiment [2] were more than 180 mg/kg and more than 20 mg/kg, respectively.

With `CO/N=C(/N)CCCCCCCCCCCCC(=N)NOC`, the ED50 in experiment [1] is 180 mg/kg; in experiment [2], more than 20 mg/kg. In experiment [4], this compound gave an Activity of 50%. This compound gave a 50% inhibitory concentration (IC50) in experiment [3] of 6.8 µM.

Take `N=C(N)CCCCCCCCCCCCC(=N)N` [TETRADECANEBIS(IMIDAMIDE)]: the ED50 is more than 100 mg/kg in experiment [1] and more than 10 mg/kg in experiment [2].

Turning to `O=c1[nH]c(CCCCCCCCCCCCc2noc(=O)[nH]2)no1`, the ED50 in experiment [1] is 100 mg/kg; in experiment [2] it was more than 20 mg/kg. In experiment [3], this compound yielded an IC50 of 9.2 µM.

For `Cc1c(CCO)sc[n+]1CCCCCCCCCCCC[n+]1csc(CCO)c1C` [ALBITIAZOLIUM BROMIDE], the IC50 in experiment [3] amounted to 0.0022 µM.

In experiment [2], `N#Cc1nc(CCCCCCCCCCCCc2noc(C#N)n2)no1` yielded an ED50 of more than 20 mg/kg. The same compound showed an IC50 in experiment [3] of 100 µM.

Regarding `O=c1[nH]c(CCCCCCCCCCCCc2nsc(=O)[nH]2)ns1`, the median effective dose (ED50) in experiment [1] was more than 120 mg/kg; in experiment [2] it was 20 mg/kg. In addition, the Activity came out at 50% in experiment [5] and 25% in experiment [6]. Besides, the IC50 in experiment [3] stood at 0.0175 µM.

On to `CCNC(=O)O/N=C(/N)CCCCCCCCCCCCC(=N)NOC(=O)NCC`, for which the ED50 in experiment [1] was 90 mg/kg; in experiment [2] it was more than 20 mg/kg. This compound also displayed an Activity in experiment [6] of 80%. Besides, the IC50 in experiment [3] was 0.18 µM.

Turning to `N=C(CCCCCCCCCCCC/C(N)=N\OC(=O)c1ccccc1)NOC(=O)c1ccccc1`, the values for the median effective dose (ED50) in experiment [1] and in experiment [2] were more than 90 mg/kg and more than 10 mg/kg, respectively. In experiment [3], this compound returned a 50% inhibitory concentration (IC50) of 1.1 µM.
